Experimental findings from ChEMBL document CHEMBL4052823, “Extra Sugar on Vancomycin: New Analogues for Combating Multidrug-Resistant Staphylococcus aureus and Vancomycin-Resistant Enterococci” (J Med Chem, 2018) are described below.

The term MIC90 denotes the lowest concentration that inhibits either 90% of growth or 90% of the strains tested, depending on the study. A high value points to lower susceptibility.

Values after ≈ are worked out from the molar mass of the structure shown.

The subject of assay [1] is Staphylococcus aureus. In words: Antibacterial activity against healthcare-associated methicillin-resistant/vancomycin-intermediate Staphylococcus aureus Mu50 after 24 hrs by broth microdilution method. The format is functional. The following applies: Mu50, 24 h. The procedure, abridged:
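Broth microdilution in cation-adjusted Mueller-Hinton II broth. DMSO stocks were diluted in broth and twofold serially from 128 to 0.0625 μg/mL or lower. Each well was inoculated with ~10^5 CFU of exponential-phase bacteria and incubated at 37 °C for 24 h. MIC was the lowest concentration giving complete growth inhibition, read per CLSI. Growth controls contained broth plus DMSO.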

The subject of assay [2] is Staphylococcus aureus. Kind of assay: Antibacterial activity against vancomycin/methicillin-susceptible Staphylococcus aureus Newman […] after 24 hrs by broth microdilution method. The format is functional. The procedure, abridged: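 Broth microdilution in cation-adjusted Mueller-Hinton II broth. […] Each well received ~10^5 CFU of exponential-phase bacteria and was incubated at 37 °C for 24 h. MIC was taken as the lowest concentration giving complete growth inhibition, interpreted per CLSI.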

Regarding `CCCCCCCCCN[C@@]1(C)C[C@H](O[C@H]2[C@H](Oc3c4cc5cc3Oc3ccc(cc3Cl)[C@@H](O)[C@@H](NC(=O)[C@@H](CC(C)C)NC)C(=O)N[C@@H](CC(N)=O)C(=O)N[C@H]5C(=O)N[C@H]3C(=O)N[C@H](C(=O)N[C@H](C(=O)O)c5cc(O)c(CNCCO)c(O)c5-c5cc3ccc5O)[C@H](O)c3ccc(c(Cl)c3)O4)O[C@H](CO)[C@@H](O)[C@@H]2O)O[C@@H](C)[C@H]1O`, the values for the MIC90 against Staphylococcus aureus [1] and with Staphylococcus aureus [2] were 0.5 µg/mL (≈ 0.303 µM) and 0.12 µg/mL (≈ 0.0728 µM), respectively.

For `CCCCCCCCCCNCCN[C@@]1(C)C[C@H](O[C@H]2[C@H](Oc3c4cc5cc3Oc3ccc(cc3Cl)[C@@H](O)[C@@H](NC(=O)[C@@H](CC(C)C)NC)C(=O)N[C@@H](CC(N)=O)C(=O)N[C@H]5C(=O)N[C@H]3C(=O)N[C@H](C(=O)N[C@H](C(=O)O)c5cc(O)c(CNCCO[C@@H]6O[C@H](CO)[C@H](O)[C@H](O)[C@H]6O)c(O)c5-c5cc3ccc5O)[C@H](O)c3ccc(c(Cl)c3)O4)O[C@H](CO)[C@@H](O)[C@@H]2O)O[C@@H](C)[C@H]1O`, the figures for the MIC90 against Staphylococcus aureus [1] and in the assay on Staphylococcus aureus [2] were 2 µg/mL (≈ 1.07 µM) and 0.5 µg/mL (≈ 0.268 µM), respectively.

In the case of `CCCCCCCCCC(=O)N[C@@]1(C)C[C@H](O[C@H]2[C@H](Oc3c4cc5cc3Oc3ccc(cc3Cl)[C@@H](O)[C@@H](NC(=O)[C@@H](CC(C)C)NC)C(=O)N[C@@H](CC(N)=O)C(=O)N[C@H]5C(=O)N[C@H]3C(=O)N[C@H](C(=O)N[C@H](C(=O)O)c5cc(O)c(CNCCCNC(=O)[C@H](O)[C@@H](O)[C@H](O)[C@H](O)CO)c(O)c5-c5cc3ccc5O)[C@H](O)c3ccc(c(Cl)c3)O4)O[C@H](CO)[C@@H](O)[C@@H]2O)O[C@@H](C)[C@H]1O`, the MIC90 came to 64 µg/mL (≈ 34.3 µM) in the assay with Staphylococcus aureus [1] and 32 µg/mL (≈ 17.1 µM) against Staphylococcus aureus [2].

`CN[C@H](CC(C)C)C(=O)N[C@H]1C(=O)N[C@@H](CC(N)=O)C(=O)N[C@H]2C(=O)N[C@H]3C(=O)N[C@H](C(=O)N[C@H](C(=O)O)c4cc(O)c(CNCCCNC(=O)[C@H](O)[C@@H](O)[C@H](O)[C@H](O)CO)c(O)c4-c4cc3ccc4O)[C@H](O)c3ccc(c(Cl)c3)Oc3cc2cc(c3O[C@@H]2O[C@H](CO)[C@@H](O)[C@H](O)[C@H]2O[C@H]2C[C@](C)(NCc3ccc(-c4ccncc4)cc3)[C@H](O)[C@H](C)O2)Oc2ccc(cc2Cl)[C@H]1O`: the MIC90 is 4 µg/mL (≈ 2.13 µM) in the assay with Staphylococcus aureus [1] and 1 µg/mL (≈ 0.532 µM) with Staphylococcus aureus [2].

For `CN[C@H](CC(C)C)C(=O)N[C@H]1C(=O)N[C@@H](CC(N)=O)C(=O)N[C@H]2C(=O)N[C@H]3C(=O)N[C@H](C(=O)N[C@H](C(=O)O)c4cc(O)c(CNCCO)c(O)c4-c4cc3ccc4O)[C@H](O)c3ccc(c(Cl)c3)Oc3cc2cc(c3O[C@@H]2O[C@H](CO)[C@@H](O)[C@H](O)[C@H]2O[C@H]2C[C@](C)(NCc3ccc(-c4ccncc4)cc3)[C@H](O)[C@H](C)O2)Oc2ccc(cc2Cl)[C@H]1O`, the figures for the MIC90 against Staphylococcus aureus [1] and in the assay on Staphylococcus aureus [2] were 2 µg/mL (≈ 1.18 µM) and 0.5 µg/mL (≈ 0.296 µM), respectively.

`CCCCCCCCCCNCCN[C@@]1(C)C[C@H](O[C@H]2[C@H](Oc3c4cc5cc3Oc3ccc(cc3Cl)[C@@H](O)[C@@H](NC(=O)[C@@H](CC(C)C)NC)C(=O)N[C@@H](CC(N)=O)C(=O)N[C@H]5C(=O)N[C@H]3C(=O)N[C@H](C(=O)N[C@H](C(=O)O)c5cc(O)c(CNCCCNC(=O)[C@H](O)[C@@H](O)[C@H](O[C@@H]6O[C@H](CO)[C@H](O)[C@H](O)[C@H]6O)[C@H](O)CO)c(O)c5-c5cc3ccc5O)[C@H](O)c3ccc(c(Cl)c3)O4)O[C@H](CO)[C@@H](O)[C@@H]2O)O[C@@H](C)[C@H]1O`: the MIC90 was found to be 1 µg/mL (≈ 0.486 µM) in the assay on Staphylococcus aureus [1] and 0.25 µg/mL (≈ 0.121 µM) in the assay with Staphylococcus aureus [2].

Take `CN[C@H](CC(C)C)C(=O)N[C@H]1C(=O)N[C@@H](CC(N)=O)C(=O)N[C@H]2C(=O)N[C@H]3C(=O)N[C@H](C(=O)N[C@H](C(=O)O)c4cc(O)c(CNCCCNC(=O)[C@H](O)[C@@H](O)[C@H](O[C@@H]5O[C@H](CO)[C@H](O)[C@H](O)[C@H]5O)[C@H](O)CO)c(O)c4-c4cc3ccc4O)[C@H](O)c3ccc(c(Cl)c3)Oc3cc2cc(c3O[C@@H]2O[C@H](CO)[C@@H](O)[C@H](O)[C@H]2O[C@H]2C[C@](C)(NCc3ccc(-c4ccc(Cl)cc4)cc3)[C@H](O)[C@H](C)O2)Oc2ccc(cc2Cl)[C@H]1O`: the MIC90 turned out to be 0.5 µg/mL (≈ 0.241 µM) in the assay on Staphylococcus aureus [1] and 0.25 µg/mL (≈ 0.12 µM) in the assay on Staphylococcus aureus [2].

In the case of `CCCCCCCCCCNCCN[C@@]1(C)C[C@H](O[C@H]2[C@H](Oc3c4cc5cc3Oc3ccc(cc3Cl)[C@@H](O)[C@@H](NC(=O)[C@@H](CC(C)C)NC)C(=O)N[C@@H](CC(N)=O)C(=O)N[C@H]5C(=O)N[C@H]3C(=O)N[C@H](C(=O)N[C@H](C(=O)O)c5cc(O)c(CNCCO[C@@H]6O[C@H](CO)[C@@H](O)[C@H](O)[C@H]6NC(C)=O)c(O)c5-c5cc3ccc5O)[C@H](O)c3ccc(c(Cl)c3)O4)O[C@H](CO)[C@@H](O)[C@@H]2O)O[C@@H](C)[C@H]1O`, the MIC90 against Staphylococcus aureus [1] was 4 µg/mL (≈ 2.1 µM); against Staphylococcus aureus [2], 1 µg/mL (≈ 0.524 µM).

As to `CCCCCOc1ccc(CN[C@@]2(C)C[C@H](O[C@H]3[C@H](Oc4c5cc6cc4Oc4ccc(cc4Cl)[C@@H](O)[C@@H](NC(=O)[C@@H](CC(C)C)NC)C(=O)N[C@@H](CC(N)=O)C(=O)N[C@H]6C(=O)N[C@H]4C(=O)N[C@H](C(=O)N[C@H](C(=O)O)c6cc(O)c(CNCCCNC(=O)[C@H](O)[C@@H](O)[C@H](O)[C@H](O)CO)c(O)c6-c6cc4ccc6O)[C@H](O)c4ccc(c(Cl)c4)O5)O[C@H](CO)[C@@H](O)[C@@H]3O)O[C@@H](C)[C@H]2O)cc1`, the MIC90 came out at 2 µg/mL (≈ 1.06 µM) with Staphylococcus aureus [1] and 1 µg/mL (≈ 0.529 µM) in the assay with Staphylococcus aureus [2].

For the compound `CN[C@H](CC(C)C)C(=O)N[C@H]1C(=O)N[C@@H](CC(N)=O)C(=O)N[C@H]2C(=O)N[C@H]3C(=O)N[C@H](C(=O)N[C@H](C(=O)O)c4cc(O)c(CNCCCNC(=O)[C@H](O)[C@@H](O)[C@H](O)[C@H](O)CO)c(O)c4-c4cc3ccc4O)[C@H](O)c3ccc(c(Cl)c3)Oc3cc2cc(c3O[C@@H]2O[C@H](CO)[C@@H](O)[C@H](O)[C@H]2O[C@H]2C[C@](C)(NCc3ccc4ccccc4c3)[C@H](O)[C@H](C)O2)Oc2ccc(cc2Cl)[C@H]1O`, the MIC90 in the assay with Staphylococcus aureus [1] is 4 µg/mL (≈ 2.16 µM); against Staphylococcus aureus [2] it was 1 µg/mL (≈ 0.539 µM).

Take `C#Cc1ccc(CN[C@@]2(C)C[C@H](O[C@H]3[C@H](Oc4c5cc6cc4Oc4ccc(cc4Cl)[C@@H](O)[C@@H](NC(=O)[C@@H](CC(C)C)NC)C(=O)N[C@@H](CC(N)=O)C(=O)N[C@H]6C(=O)N[C@H]4C(=O)N[C@H](C(=O)N[C@H](C(=O)O)c6cc(O)c(CNCCCNC(=O)[C@H](O)[C@@H](O)[C@H](O)[C@H](O)CO)c(O)c6-c6cc4ccc6O)[C@H](O)c4ccc(c(Cl)c4)O5)O[C@H](CO)[C@@H](O)[C@@H]3O)O[C@@H](C)[C@H]2O)cc1`: the MIC90 in the assay with Staphylococcus aureus [1] is 8 µg/mL (≈ 4.38 µM); with Staphylococcus aureus [2], 4 µg/mL (≈ 2.19 µM).

With `CCCCCCCCCCNCCN[C@@]1(C)C[C@H](O[C@H]2[C@H](Oc3c4cc5cc3Oc3ccc(cc3Cl)[C@@H](O)[C@@H](NC(=O)[C@@H](CC(C)C)NC)C(=O)N[C@@H](CC(N)=O)C(=O)N[C@H]5C(=O)N[C@H]3C(=O)N[C@H](C(=O)N[C@H](C(=O)O)c5cc(O)c(CNCCO[C@H]6O[C@H](CO)[C@@H](O)[C@H](O)[C@@H]6O)c(O)c5-c5cc3ccc5O)[C@H](O)c3ccc(c(Cl)c3)O4)O[C@H](CO)[C@@H](O)[C@@H]2O)O[C@@H](C)[C@H]1O`, the MIC90 was found to be 2 µg/mL (≈ 1.07 µM) in the assay with Staphylococcus aureus [1] and 1 µg/mL (≈ 0.535 µM) in the assay on Staphylococcus aureus [2].

For `CN[C@H](CC(C)C)C(=O)N[C@H]1C(=O)N[C@@H](CC(N)=O)C(=O)N[C@H]2C(=O)N[C@H]3C(=O)N[C@H](C(=O)N[C@H](C(=O)O)c4cc(O)c(CNCCCNC(=O)[C@H](O)[C@@H](O)[C@H](O)[C@H](O)CO)c(O)c4-c4cc3ccc4O)[C@H](O)c3ccc(c(Cl)c3)Oc3cc2cc(c3O[C@@H]2O[C@H](CO)[C@@H](O)[C@H](O)[C@H]2O[C@H]2C[C@](C)(NCc3ccc(OCc4cccc(-c5ccccc5)c4C)c(Cl)c3)[C@H](O)[C@H](C)O2)Oc2ccc(cc2Cl)[C@H]1O`, the figures for the MIC90 in the assay with Staphylococcus aureus [1] and against Staphylococcus aureus [2] were 1 µg/mL (≈ 0.492 µM) and 0.5 µg/mL (≈ 0.246 µM), respectively.

Consider `CN[C@H](CC(C)C)C(=O)N[C@H]1C(=O)N[C@@H](CC(N)=O)C(=O)N[C@H]2C(=O)N[C@H]3C(=O)N[C@H](C(=O)N[C@H](C(=O)O)c4cc(O)c(CN[C@H]5C(O)O[C@H](CO)[C@H](O)[C@@H]5O)c(O)c4-c4cc3ccc4O)[C@H](O)c3ccc(c(Cl)c3)Oc3cc2cc(c3O[C@@H]2O[C@H](CO)[C@@H](O)[C@H](O)[C@H]2O[C@H]2C[C@](C)(NCc3ccc(C#C[Si](C)(C)C)cc3)[C@H](O)[C@H](C)O2)Oc2ccc(cc2Cl)[C@H]1O` (some centres not stated), for which the MIC90 came to 2 µg/mL (≈ 1.09 µM) with Staphylococcus aureus [1] and 0.5 µg/mL (≈ 0.274 µM) in the assay with Staphylococcus aureus [2].

For the compound `CCc1ccc(CN[C@@]2(C)C[C@H](O[C@H]3[C@H](Oc4c5cc6cc4Oc4ccc(cc4Cl)[C@@H](O)[C@@H](NC(=O)[C@@H](CC(C)C)NC)C(=O)N[C@@H](CC(N)=O)C(=O)N[C@H]6C(=O)N[C@H]4C(=O)N[C@H](C(=O)N[C@H](C(=O)O)c6cc(O)c(CNCCCNC(=O)[C@H](O)[C@@H](O)[C@H](O)[C@H](O)CO)c(O)c6-c6cc4ccc6O)[C@H](O)c4ccc(c(Cl)c4)O5)O[C@H](CO)[C@@H](O)[C@@H]3O)O[C@@H](C)[C@H]2O)cc1`, the MIC90 against Staphylococcus aureus [1] was determined as 8 µg/mL (≈ 4.37 µM); in the assay with Staphylococcus aureus [2], 4 µg/mL (≈ 2.18 µM).

For `C#Cc1ccc(CN[C@@]2(C)C[C@H](O[C@H]3[C@H](Oc4c5cc6cc4Oc4ccc(cc4Cl)[C@@H](O)[C@@H](NC(=O)[C@@H](CC(C)C)NC)C(=O)N[C@@H](CC(N)=O)C(=O)N[C@H]6C(=O)N[C@H]4C(=O)N[C@H](C(=O)N[C@H](C(=O)O)c6cc(O)c(CN[C@H]7C(O)O[C@H](CO)[C@H](O)[C@@H]7O)c(O)c6-c6cc4ccc6O)[C@H](O)c4ccc(c(Cl)c4)O5)O[C@H](CO)[C@@H](O)[C@@H]3O)O[C@@H](C)[C@H]2O)cc1` (some centres not stated), the MIC90 with Staphylococcus aureus [1] was found to be 8 µg/mL (≈ 4.56 µM); in the assay with Staphylococcus aureus [2] it was 2 µg/mL (≈ 1.14 µM).
